Assay outcomes from PubChem.
The full list was thinned out, with hits kept by preference.
KDM4C inh: blocks human GASC-1 (KDM4C) demethylase activity; GST-KDM4C 2-372, H3K9me3 peptide, LANCE TR-FRET; inhibition, % at 12.5 µM; Q9H3R0; 96,000 tested, 0.15% active;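 active = mean replicate inhibition above about 25%, with at least 55% of replicates also reaching it, limit read from the data, passing the limit was not always enough; inconclusive = only one of those two conditions met; inactive = neither condition met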
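reagent = H3K9me3 peptide substrate, Fe(II), 2-oxoglutarate | system = GST-tagged GASC-1 (JMJD2C) catalytic fragment, aa 2-372 | amount = enzyme final amount 10 nM | read-out = Fall in 671/618 emission ratio as inhibition | medium = HEPES buffer, pH 7.5, plus ascorbate | schedule = 30 min reaction, 60 min detection, RT | measured by = LANCE TR-FRET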
T cruzi growth-1: inhibitors of T. cruzi proliferation; T. cruzi beta-gal in NIH3T3, GalScreen luminescence, 90 h; AID 624255; 77,000 tested, 5.9% active; inhibition, % at 8.34 µM;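 active = mean inhibition above about 93%, with at least 55% of replicates each passing it, limit read from the data, passing the limit was not always enough; inconclusive = only one of those two conditions holds; inactive = neither condition holds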
IDH1 mut inh: IDH1 R132H (human) inhibition. IDH1 R132H reductase, diaphorase/resazurin fluorescence, 60 min. inhibition, % at 10 µM. 70,000 tested, 0.18% active. AID 624101; in the data active = inhibition above about 34%; inconclusive = no clear call, values can overlap the other calls; inactive = below about 11%
Target sequence (O75874 whole entry R132H): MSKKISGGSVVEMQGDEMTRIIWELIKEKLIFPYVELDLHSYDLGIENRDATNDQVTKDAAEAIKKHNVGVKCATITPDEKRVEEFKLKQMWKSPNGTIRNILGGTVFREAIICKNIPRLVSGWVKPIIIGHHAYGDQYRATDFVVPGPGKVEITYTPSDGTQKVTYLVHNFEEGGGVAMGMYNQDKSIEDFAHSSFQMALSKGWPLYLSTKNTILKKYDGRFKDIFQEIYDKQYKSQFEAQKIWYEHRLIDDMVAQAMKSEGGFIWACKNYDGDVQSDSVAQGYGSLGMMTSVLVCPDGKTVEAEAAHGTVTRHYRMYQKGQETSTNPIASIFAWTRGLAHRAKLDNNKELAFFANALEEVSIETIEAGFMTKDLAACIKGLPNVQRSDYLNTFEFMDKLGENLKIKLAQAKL
T cruzi growth-2: inhibitors of T. cruzi proliferation; shares compounds with T cruzi growth-1; T. cruzi beta-gal in NIH3T3, GalScreen luminescence, 90 h; inhibition, % at 8.35 µM; 5,600 tested, 72% active; AID 651739;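 active = mean replicate inhibition above about 95% and at least 55% of replicates individually reaching it, limit read from the data; inconclusive = only one of the two criteria is met; inactive = neither criterion is met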
T cruzi growth-3: Trypanosoma cruzi proliferation inhibition; AID 651740; inhibition, % at 2.09 µM; 5,600 tested, 21% active; shares compounds with T cruzi growth-1; T. cruzi beta-gal in NIH3T3, GalScreen luminescence, 90 h;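 active = mean inhibition above about 95%, with at least 55% of replicates also reaching it, limit read from the data; inconclusive = meets just one of the two conditions; inactive = meets neither condition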
3T3 cytotox: NIH/3T3 (mouse) viability loss. shares compounds with T cruzi growth-1. 5,600 tested, 14% active. NIH/3T3 viability, CellTiter-Glo ATP luminescence, 90 h. cytotoxicity (signal decrease), % at 8.35 µM;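 active = mean signal decrease across replicates above about 35% based on untreated-well scatter, with enough replicates individually passing, limit read from the data; inconclusive = no rule stated though some were filed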
NIH3T3 tox 2: cytotoxicity in mouse NIH/3T3 fibroblasts; shares compounds with T cruzi growth-1; NIH/3T3 viability, CellTiter-Glo ATP luminescence, 90 h; inhibition, % at 24.9 µM; 5,600 tested, 56% active; AID 651744;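 active = mean loss of cell viability signal at or above a set limit, and enough replicates individually reaching it; inconclusive = meets only the mean limit or only the replicate share; inactive = meets neither condition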
Numbers stand for hits; ! = not active in a repeat.

For Cc1ccc(S(=O)(=O)N(C)C[C@H]2OCCCC[C@@H](C)Oc3ccc(NC(=O)C4CCCCC4)cc3C(=O)N([C@@H](C)CO)C[C@H]2C)cc1 the results were KDM4C inh inactive and T cruzi growth-1 inactive.
Screening COc1ccc(NC(=O)Nc2ccc3c(c2)C(=O)N([C@@H](C)CO)C[C@H](C)[C@H](CN(C)Cc2ccc(Cl)c(Cl)c2)OCCCC[C@@H](C)O3)cc1 returned KDM4C inh inactive, T cruzi growth-1 124.9, IDH1 mut inh inactive, T cruzi growth-2 101.2, T cruzi growth-3 115.4, 3T3 cytotox inactive and NIH3T3 tox 2 inactive.
`COc1ccc(S(=O)(=O)N(C)C[C@@H]2Oc3cc(-c4ccccc4OC)ccc3S(=O)(=O)N([C@@H](C)CO)C[C@@H]2C)cc1` gave KDM4C inh inactive, T cruzi growth-1 126, IDH1 mut inh inactive, T cruzi growth-2 114, T cruzi growth-3 100, 3T3 cytotox 45 and NIH3T3 tox 2 inactive.
Screening N#C[C@@H]1[C@H](c2ccc(C#CC3CCCC3)cc2)[C@H](CO)N1C(=O)Nc1ccc(F)cc1 returned KDM4C inh inactive and T cruzi growth-1 inactive.
Screening C[C@@H]1CN([C@@H](C)CO)C(=O)c2cc(NC(=O)Cc3cn(C)c4ccccc34)ccc2O[C@H]1CN(C)Cc1ccc(Cl)c(Cl)c1 returned KDM4C inh inactive, T cruzi growth-1 inconclusive, T cruzi growth-2 104.7, T cruzi growth-3 inactive, 3T3 cytotox inactive and NIH3T3 tox 2 inactive.
N#C[C@@H]1[C@H](c2ccc(C#CCC3CCCC3)cc2)[C@H](CO)N1C(=O)c1ccccn1 was read as KDM4C inh inactive and T cruzi growth-1 inactive.
For C[C@H]1CN([C@@H](C)CO)S(=O)(=O)c2ccc(C#CCN(C)C)cc2O[C@H]1CN(C)C(=O)C1CC1 the results were KDM4C inh inactive and T cruzi growth-1 inactive.
Screening O=S(=O)(Cc1noc(-c2ccc(OC(F)(F)F)cc2)n1)Cc1ccco1 returned IDH1 mut inh inactive.
For CN1[C@H](C(=O)NC2CCCCC2)[C@@H](CO)[C@@H]2Cn3c(ccc(-c4cccc(F)c4)c3=O)[C@@H]21 the results were KDM4C inh inactive, T cruzi growth-1 inconclusive, T cruzi growth-2 inactive, T cruzi growth-3 inactive, 3T3 cytotox inactive and NIH3T3 tox 2 inactive.
Screening C[C@H]1CN([C@@H](C)CO)C(=O)c2cc(C#Cc3ccccc3F)cnc2O[C@H]1CN(C)S(=O)(=O)c1ccccc1 returned KDM4C inh inactive.
For Cc1cc(C)n2c(Nc3cccc(C(F)(F)F)c3)c(-c3ccc(O)cc3)nc2n1 the results were IDH1 mut inh inactive.
O=C(Nc1ccccc1F)N1CCCCN2[C@H](CO)[C@@H](c3ccc(C#Cc4ccccc4)cc3)[C@@H]2C1 was read as KDM4C inh inactive and T cruzi growth-1 inactive.
`CC1CCc2c(sc3ncnc(SCC(=O)Nc4ccc5c(c4)OCCO5)c23)C1` (stereo not given) gave IDH1 mut inh inactive.
C[C@@H]1CCCCO[C@H](CN(C)C(=O)Nc2cccc3ccccc23)[C@H](C)CN([C@H](C)CO)C(=O)c2cc(N(C)C)ccc2O1 was read as KDM4C inh inactive, T cruzi growth-1 99, IDH1 mut inh inactive, T cruzi growth-2 96, T cruzi growth-3 inactive, 3T3 cytotox inactive and NIH3T3 tox 2 inactive.
Screening CN(C)C(=O)c1ccc(-c2ccc3c(c2)[C@H]2[C@H](CCN2C(=O)C2CCOCC2)[C@@H](CO)N3C)cc1 returned KDM4C inh inactive, T cruzi growth-1 101, T cruzi growth-2 98, T cruzi growth-3 inactive, 3T3 cytotox inactive and NIH3T3 tox 2 inactive.
Screening COc1cc([C@H]2Oc3c(OC)cc(/C=C/CO)cc3[C@H]2CO)ccc1OC1OC(CO)C(O)C(O)C1O (stereo not given in full) returned IDH1 mut inh inactive.
Screening C[C@@H]1CN([C@H](C)CO)S(=O)(=O)c2ccc(-c3cccc(C#N)c3)cc2O[C@H]1CN(C)C returned KDM4C inh inactive, T cruzi growth-1 110, IDH1 mut inh inactive, T cruzi growth-2 inactive, T cruzi growth-3 inactive, 3T3 cytotox inactive and NIH3T3 tox 2 36.
Screening COc1ccc(NC(=O)CCSc2ccc([N+](=O)[O-])cc2)cc1 returned IDH1 mut inh inactive.
`CC1(C)CC(n2c(NCCO)nc3c(c2=O)C2(CCCCC2)Cc2ccccc2-3)CCO1` (stereo not given) gave IDH1 mut inh inactive.
CCCC(O)/C(=C/C1=C(C(=O)CC(CC(=O)O)OC(N)=O)C(=O)c2cccc(O)c2C1=O)CC(C(=O)O)[N+](C)(C)C (stereo not given) was read as IDH1 mut inh inactive.
CCN1[C@H](C(=O)NCc2ccc(F)cc2)[C@@H](CO)[C@@H]2Cn3c(ccc(-c4ccccc4OC)c3=O)[C@@H]21 was read as KDM4C inh inactive, T cruzi growth-1 104, T cruzi growth-2 inactive, T cruzi growth-3 inactive, 3T3 cytotox inactive and NIH3T3 tox 2 inactive.
`COc1ccccc1C#Cc1ccc2c(c1)O[C@H](CN(C)Cc1ccccc1)[C@@H](C)CN([C@@H](C)CO)S2(=O)=O` gave KDM4C inh inactive, T cruzi growth-1 121.2, IDH1 mut inh inactive, T cruzi growth-2 98.6, T cruzi growth-3 111.0, 3T3 cytotox inactive and NIH3T3 tox 2 99.5.
For C/C=C/c1ccc2c(c1)O[C@@H](CN(C)Cc1cncnc1)[C@@H](C)CN([C@H](C)CO)S2(=O)=O the results were KDM4C inh inactive and IDH1 mut inh inactive.
`CN(C)C=NC(=O)c1ccc(-c2cccs2)s1` gave IDH1 mut inh inactive.
For CC(C)CC#Cc1ccc([C@@H]2[C@@H](CO)N3CCCCN(C(=O)Nc4ccccc4)C[C@@H]23)cc1 the results were KDM4C inh inactive, T cruzi growth-1 111, T cruzi growth-2 97, T cruzi growth-3 inactive, 3T3 cytotox inactive and NIH3T3 tox 2 103.
Cc1ccc(S(=O)(=O)NC2c3cccc4cccc(c34)C2Sc2nnnn2-c2ccccc2)cc1 (stereo not given) was read as IDH1 mut inh inactive.
`Cc1ccc2nc(-c3cccc(NC(=O)COc4ccccc4C)c3)oc2c1` gave IDH1 mut inh inactive.
`O=C(C[C@H]1CC[C@@H]2[C@H](COC[C@@H](O)CN2CCC(F)(F)F)O1)N1CCC(Cc2ccccc2)CC1` gave KDM4C inh inactive, T cruzi growth-1 inconclusive, T cruzi growth-2 inactive, T cruzi growth-3 inactive, 3T3 cytotox inactive and NIH3T3 tox 2 inactive.
Screening NC(=O)Cc1ccc(O)c(Cl)c1 returned IDH1 mut inh inactive.
Screening O=C(C[C@@H]1C[C@H]2c3cc(NC(=O)CC4CC4)ccc3O[C@H]2[C@@H](CO)O1)NCc1cccnc1 returned KDM4C inh inactive, T cruzi growth-1 inactive and IDH1 mut inh inactive.
For O=C(Nc1cc(Cl)cc(Cl)c1)N[C@H]1CC[C@H](CCNS(=O)(=O)c2cccc(F)c2)O[C@@H]1CO the results were KDM4C inh inactive, T cruzi growth-1 112.1, IDH1 mut inh inactive, T cruzi growth-2 107.6, T cruzi growth-3 inactive, 3T3 cytotox inactive and NIH3T3 tox 2 96.9.
